Screens: PubChem, Sanford-Burnham Center for Chemical Genomics
Gli-Sufu block = blocks Gli-Sufu signaling in a luciferase reporter; AID 588413; 340,000 tested, 0.74% active; inhibition, % at 5 µM; Sufu-KO-LIGHT fibroblasts, Gli luciferase reporter luminescence;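 active = inhibition above about 55%, limit read from the data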;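 also: 0% = DMSO-treated cells and 100% = wells with medium but no cells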
hiPSC survival = enhancers of human iPSC single-cell survival; 360,000 tested, 0.044% active; survival enhancement, % at 20 µM; hiPSC single-cell survival, ATPlite luminescence; 100% = ROCK inhibitor wells, 0% = DMSO; in the data active = survival enhancement above about 18%;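 also: cells exposed to compounds for 16 hours before the ATP read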
Jurkat NFkB inh = inhibitors of the PMA/ionomycin-induced NF-kB reporter in Jurkat cells. inhibition, % at 4 µM. PMA/ionomycin-induced NF-kB luciferase reporter, luminescence. 330,000 tested, 0.53% active. AID 435003; in the data active = inhibition above about 50%
Hep lipid drop = modulators of hepatic lipid droplet formation | 240,000 tested, 0.4% active | inhibition, % at 6.5 µM | AML12 mouse hepatocytes, oleate lipid droplets, BODIPY imaging;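 active = lipid droplet intensity inhibited by at least 50%, with more than 500 cells counted; inconclusive = wells with under 300 cells, treated as cytotoxic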
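Assay system: AML12 hepatocytes (mouse); Probe or stimulus: oleic acid at 100 µM to induce lipid droplet formation; Dosing: compound at 6.5 µM only; Schedule: compound with oleate, overnight; Detection: fluorescence imaging, 20x objective, two fields per well; Measure: % inhibition of lipid droplet signal.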
697 NFkB inh = inhibitors of the PMA/ionomycin-induced NF-kB reporter in 697 B cells | 697 B-cell NF-kB luciferase reporter, 16 h | inhibition, % at 4 µM | 330,000 tested, 0.33% active | AID 435022; in the data active = inhibition above about 35%
TAG inh = reduces triacylglycerol accumulation in H9c2 cells. Nile Red lipid (TAG) fluorescence; cells loaded with 200 µM oleic acid. inhibition, % at 12.5 µM. 230,000 tested, 0.66% active;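 active = pattern-corrected inhibition of lipid staining of at least 50% with the nuclear-stain viability signal not falling by more than 50%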;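 also: 0% = DMSO wells and 100% = triacsin C control wells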
* = called active by the depositor; ? = inconclusive; . = no result given. Rows were chosen to be rich in hits. Some 1.8% of all compounds tested hit in one or more screens of this group.

SMILES | Gli-Sufu block | hiPSC survival | Jurkat NFkB inh | Hep lipid drop | 697 NFkB inh | TAG inh
CCCC(=Nc1ccccc1OC)C1=C(O)CC(c2ccccc2)CC1=O (stereo unspecified) | -18 | 3 | 14 | 6 | 7 | .
O=C(CCCN1C(=O)/C(=C/c2ccccc2Cl)SC1=S)NNC(=O)c1cccnc1 | -17 | -1 | -35 | 6 | 2 | 1
CCc1cccc2c1Sc1ccccc1CC2N1CCNCC1 (stereo unspecified) | 5 | 0 | 7 | . | -30 | 67*
Cc1ccc(NC(=O)c2ccc(N/N=C/c3cccc(O)c3)c([N+](=O)[O-])c2)cc1 | 7 | 0 | 0 | . | -7 | 60*
COc1cc(OC)c2c(-c3ccccc3)cc(=O)oc2c1C(CCN1CCCC1)c1ccc2c(c1)OCO2 (stereo unspecified) | 8 | -6 | -3 | 34 | 8 | 40
Cc1nn(-c2nc3ccccc3[nH]2)c(=O)c2ccccc12 | 79* | -3 | . | 29 | . | 3
NC(=O)c1ccc(N2CCN(S(=O)(=O)c3ccccc3)CC2)c([N+](=O)[O-])c1 | 56* | -1 | 49 | -4 | 7 | -31
Cc1cccc2c1Sc1ccc(Cl)cc1CC2N1CCNCC1 (stereo unspecified) | 2 | . | 15 | . | -28 | .
Oc1ccc(Cl)cc1-c1cc(-c2ccccc2)n[nH]1 | 10 | -2 | -45 | -2 | -25 | 10
CCOc1cc(C(=O)OCc2ccc([N+](=O)[O-])cc2)ccc1OCC(=O)N1CCOCC1 | -3 | 0 | 13 | . | 16 | 1
CC(=O)NC(CC(=O)OCC(=O)N1CCN(S(=O)(=O)c2ccc(C)cc2C)CC1)c1ccccc1 (stereo unspecified) | -12 | -1 | -5 | . | 3 | 16
CCCc1sc(N/N=C/c2ccccn2)nc1-c1ccc(F)cc1 | 60* | -1 | -14 | 14 | -22 | .
COc1cccc(C(NC(C)=O)c2ccc3cccnc3c2O)c1 (stereo unspecified) | 69* | 1 | 46 | . | -21 | 48
CCOc1ccc(CCNC(=O)c2nccnc2C(=O)O)cc1OCC | 4 | 0 | -7 | 4 | 6 | .
O=C(Cn1ccc([N+](=O)[O-])n1)NCc1ccccc1 | 1 | 0 | -7 | . | -6 | 4
COc1cccc(C(C(=O)NC2CCCC2)N(CC2CCCO2)C(=O)Cc2cccs2)c1 (stereo unspecified) | 8 | 2 | -12 | 0 | 23 | 2
COc1ccc(C2=Nn3c(nnc3-c3ccccc3OC)SC2)cc1OC | 47 | -1 | . | . | . | 60*
COC(=O)c1ccc2c(c1)C(C)(C)C(/C=C/c1ccccc1O)=[N+]2C | 65* | 1 | 32 | . | -34 | .
CCCc1ccc(C(=O)N2CCN(c3ccccc3OCC)CC2)cc1 | 5 | 23* | 15 | -23 | 11 | .
Cc1cc(C(=O)COC(=O)c2ccccc2Br)c(C)n1CC1CCCO1 (stereo unspecified) | 76* | 0 | 46 | 0 | -35 | 9
CN1CCN(c2cc(-c3cc(O)c4ncccc4c3)ccn2)CC1 | 25 | -2 | 14 | . | 9 | 77*
NC1=C(Cl)C(=O)c2ccccc2C1=O | 17 | -1 | . | . | . | 66*
COc1ccc(-n2cnnc2SCC(=O)Nc2ccccc2F)cc1 | -11 | 0 | 8 | 0 | 16 | .
O=C1C(=O)N(CNc2ccccn2)c2ccccc21 | 39 | 0 | 1 | . | -15 | 59*
COc1ccc(-c2noc(-c3ccc4c(c3)OCO4)n2)cc1 | -121 | -3 | -98 | . | -140 | 8
CC1=CC(C)(C)N2C(=O)C3(NCCc4c3[nH]c3ccccc43)c3cc(C)cc1c32 (stereo unspecified) | -7 | 0 | 4 | 38 | 8 | 68*
CC1Sc2ccc(S(=O)(=O)N3CCC(C(=O)Nc4ccc(Cl)cc4)CC3)cc2NC1=O (stereo unspecified) | 69* | 0 | 30 | -5 | -17 | .
